Converted amounts (≈) assume the structure as drawn. A value given as a limit tells only on which side of the number the result lay.

The logP is a log measure of how a compound divides between an organic and an aqueous phase.

The subject of data set [1] is rhinovirus A2. Kind of data set: Antirhinovirus activity was assessed and the maximum testable concentration that causes no apparent effects on the cell monolayers was determined against HRV-2 virus in vitro. Format: functional, human rhinovirus type 2.
Data set [2] concerns rhinovirus A2. Kind of data set: Antiviral activity determined by ability to inhibit the HRV-2( human rhinovirus type -2) virus by plaque reduction assay in vitro. Format: functional. To be noted: Rhinovirus A. The gist of the method: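 Plaque reduction assay against human rhinovirus type 2 (HRV-2), following an earlier reported method. The value is the MIC, the minimum inhibitory concentration.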
On the technique in general: In a plaque reduction assay, fewer plaques than in the control indicate reduced infectivity or spread.

For data set [3], the system named is Human rhinovirus sp. Description: Mean of MIC's was determined for the five types of virus like HRV-2, HRV-1A,HRV-22,HRV-41 and HRV-50. Format: functional. In short, it runs like this:
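MIC measured by plaque reduction against HRV-2 first. The value is the mean of the MICs across these five serotypes.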

In data set [4] the test system is human rhinovirus (15-serotype panel). Description: Antirhinovirus activity was determined by the ability to inhibit the growth of 80% of a panel of 15 human rhinovirus serotypes.
Data set [5] concerns rhinovirus A15. Description: Tested for antirhinoviral activity against the rhinovirus serotype 15. Format: functional. Conditions: Rhinovirus A. The gist of the method:
(§1)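 Selected compounds were tested across a 15-serotype rhinovirus panel: the five secondary serotypes plus 10 more. An MIC was recorded for each serotype. MIC80, the concentration inhibiting 80% of serotypes tested, was also derived from this panel.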

Data set [6] has as its system rhinovirus A41. Kind of data set: Tested for antirhinoviral activity against the rhinovirus serotype 41. The format is functional. To be noted: Rhinovirus A. In short, it runs like this:
as §1

For data set [7], the system named is rhinovirus B14. Kind of data set: Tested for antirhinoviral activity against the rhinovirus serotype 14. Conditions: Rhinovirus B. The format is functional, human rhinovirus type 14. The gist of the method:
as §1

Data set [8] has as its system rhinovirus A50. Description: Tested for antirhinoviral activity against the rhinovirus serotype 50. Format: functional. To be noted: Rhinovirus A. In short, it runs like this:
as §1

For data set [9], the system named is rhinovirus B86. Description: Tested for antirhinoviral activity against the rhinovirus serotype 86. To be noted: Rhinovirus B. Format: functional. In short, it runs like this: as §1
In data set [10] the test system is rhinovirus A67. Description: Tested for antirhinoviral activity against the rhinovirus serotype 67. To be noted: Rhinovirus A. The format is functional. In short, it runs like this: as §1
In data set [11] the test system is rhinovirus A2. Description: Tested for antirhinoviral activity against the rhinovirus serotype 2. Format: functional, human rhinovirus type 2. To be noted: Rhinovirus A. In short, it runs like this:
as §1

Data set [12] relates to rhinovirus A1B. Kind of data set: Tested for antirhinoviral activity against the rhinovirus serotype 1B. Format: functional, human rhinovirus type 1b. To be noted: Rhinovirus A. In short, it runs like this: as §1
Data set [13] concerns Human rhinovirus 1A. Description: Tested for antirhinoviral activity against the rhinovirus serotype 1A. The format is functional. The gist of the method: as §1
The test system of data set [14] is rhinovirus B6. Description: Tested for antirhinoviral activity against the rhinovirus serotype 6. Format: functional. To be noted: Rhinovirus B. The gist of the method:
as §1

Data set [15] relates to rhinovirus A30. Description: Tested for antirhinoviral activity against the rhinovirus serotype 30. Conditions: Rhinovirus A. Format: functional. In short, it runs like this:
as §1

Data set [16] concerns rhinovirus A25. Description: Tested for antirhinoviral activity against the rhinovirus serotype 25. Format: functional. Conditions: Rhinovirus A. The gist of the method:
as §1

Data set [17] deals with rhinovirus A21. Description: Tested for antirhinoviral activity against the rhinovirus serotype 21. The format is functional. To be noted: Rhinovirus A. The gist of the method:
as §1

In data set [18] the test system is rhinovirus A22. Kind of data set: Tested for antirhinoviral activity against the rhinovirus serotype 22. The format is functional. Conditions: Rhinovirus A. The gist of the method:
as §1

Data set [19] has as its system rhinovirus A89. Kind of data set: Tested for antirhinoviral activity against the rhinovirus serotype 89. The format is functional, human rhinovirus type 89. Conditions: Rhinovirus A. In short, it runs like this: as §1
The nature of data set [20]: Partition coefficient (logP). Format: physicochemical. Conditions: octanol/water.

Regarding `Cc1cc(CCCCCOc2ccc(C3=NCCO3)cc2CO)on1`, the MTL in data set [1] was 9 µM. Moreover, in [2], the MIC worked out at 7.1 µM (≈ 2.45 µg/mL).

As to `CCC(=O)Nc1cc(C2=NCCO2)ccc1OCCCCCc1cc(C)no1`, the MTL in [1] amounted to 16 µM. The molecule also had an MIC in data set [2] of 7.3 µM (≈ 2.81 µg/mL).

With `Cc1cc(CCCCCCOc2ccc(C3=NCCO3)cc2Cl)on1`, the MTL in data set [1] worked out at 8.5 µM. The MIC in data set [2] was 0.06 µM (≈ 0.0218 µg/mL); in [3] it was 1.4 µM (≈ 0.508 µg/mL). In data set [4], this molecule gave an MIC80 of 1.2 µM (≈ 0.435 µg/mL).

For the molecule `Cc1cc(CCCCCOc2ccc(C3=NCCO3)cc2F)on1`, the MTL in data set [1] was determined as 9.3 µM. Besides, the MIC in [2] is 0.4 µM (≈ 0.133 µg/mL); in [3], above 9.3 µM.

As to `Cc1cc(CCCCCCCOc2ccc(C3=NCCO3)cc2Cl)on1`, the MTL in [1] worked out at 17 µM. Moreover, the figures for the MIC in [2] and in data set [3] were 0.1 µM (≈ 0.0377 µg/mL) and 2.3 µM (≈ 0.867 µg/mL), respectively. In data set [4], this molecule registered an MIC80 of 2.8 µM (≈ 1.06 µg/mL).

For the molecule `Cc1cc(CCCCCOc2ccc(C3=NCCO3)cc2Cl)on1`, the MIC is 0.2 µM (≈ 0.0698 µg/mL) in [5]; 3.5 µM (≈ 1.22 µg/mL) in data set [6]; 2.4 µM (≈ 0.837 µg/mL) in [7]; 0.2 µM (≈ 0.0698 µg/mL) in [8]; 0.9 µM (≈ 0.314 µg/mL) in data set [9]; 0.23 µM (≈ 0.0802 µg/mL) in data set [10]. Moreover, the MIC in data set [11] worked out at 0.06 µM (≈ 0.0209 µg/mL); in data set [12] it was 0.2 µM (≈ 0.0698 µg/mL); in [13], 1 µM (≈ 0.349 µg/mL); in data set [14], 0.6 µM (≈ 0.209 µg/mL); in data set [2], 0.06 µM (≈ 0.0209 µg/mL); in data set [15], 0.07 µM (≈ 0.0244 µg/mL). For the same molecule, the MIC in data set [3] stood at 1 µM (≈ 0.349 µg/mL); in data set [16], 2.4 µM (≈ 0.837 µg/mL); in data set [17], 0.07 µM (≈ 0.0244 µg/mL); in data set [18] it was 0.1 µM (≈ 0.0349 µg/mL); in data set [19], 0.03 µM (≈ 0.0105 µg/mL). The MTL in data set [1] was found to be 8.9 µM. Besides, the MIC80 in data set [4] came out at 1 µM (≈ 0.349 µg/mL).

Regarding `Cc1cc(CCCCCOc2ccc(C3=NCCO3)cc2N)on1`, the logP in [20] is 2.83. The MTL in data set [1] amounted to 19 µM. In addition, the MIC worked out at 0.91 µM (≈ 0.3 µg/mL) in data set [2] and 7 µM (≈ 2.31 µg/mL) in data set [3].

Turning to `Cc1cc(CCCCCOc2ccc(C3=NCCO3)cc2N(C)C)on1`, in [1], the MTL stood at 17 µM. Further, the results for the MIC in data set [2] and in data set [3] were 0.2 µM (≈ 0.0715 µg/mL) and above 17 µM, respectively.

Consider `CCc1cc(C2=NCCO2)ccc1OCCCCCc1cc(C)no1`, for which the log partition coefficient (logP) in [20] amounted to 4.71. Besides, the MIC came out at 0.4 µM (≈ 0.137 µg/mL) in data set [5]; 6.7 µM (≈ 2.29 µg/mL) in data set [6]; 1.1 µM (≈ 0.377 µg/mL) in data set [7]; 0.1 µM (≈ 0.0342 µg/mL) in data set [8]; 1.9 µM (≈ 0.651 µg/mL) in data set [9]; 0.3 µM (≈ 0.103 µg/mL) in data set [10]. The MIC turned out to be 0.06 µM (≈ 0.0205 µg/mL) in data set [11]; 0.09 µM (≈ 0.0308 µg/mL) in data set [12]; 2 µM (≈ 0.685 µg/mL) in data set [13]; 3.2 µM (≈ 1.1 µg/mL) in data set [14]; 0.06 µM (≈ 0.0205 µg/mL) in [2]; 0.1 µM (≈ 0.0342 µg/mL) in data set [15]. Besides, the MIC in [3] was determined as 1.8 µM (≈ 0.616 µg/mL); in data set [16] it was 4 µM (≈ 1.37 µg/mL); in data set [17], 0.04 µM (≈ 0.0137 µg/mL); in [18], 0.1 µM (≈ 0.0342 µg/mL); in data set [19], 0.07 µM (≈ 0.024 µg/mL). Further, in [1], the MTL was found to be 9.1 µM. For the same molecule, the MIC80 in data set [4] was 2 µM (≈ 0.685 µg/mL).

Regarding `Cc1cc(CCCCCOc2ccc(C3=NCCO3)cc2C(C)C)on1`, in data set [1], the MTL was found to be 2.2 µM. Besides, the MIC is 0.2 µM (≈ 0.0713 µg/mL) in [2] and above 50 µM in data set [3].

Consider `Cc1cc(CCCCCOc2ccc(C3=NCCO3)cc2C(F)(F)F)on1`, for which the logP in data set [20] is 4.38. The MIC in [5] is 0.2 µM (≈ 0.0765 µg/mL); in data set [6] it was 0.2 µM (≈ 0.0765 µg/mL); in [7], 3 µM (≈ 1.15 µg/mL); in [8], 1.1 µM (≈ 0.421 µg/mL); in data set [9], 0.03 µM (≈ 0.0115 µg/mL); in [10], 0.2 µM (≈ 0.0765 µg/mL). In addition, the MIC was 0.03 µM (≈ 0.0115 µg/mL) in [11]; 0.04 µM (≈ 0.0153 µg/mL) in data set [12]; 0.4 µM (≈ 0.153 µg/mL) in [13]; 1.8 µM (≈ 0.688 µg/mL) in data set [14]; 0.03 µM (≈ 0.0115 µg/mL) in data set [2]; 0.3 µM (≈ 0.115 µg/mL) in [15]. The MIC in data set [3] is 0.4 µM (≈ 0.153 µg/mL); in [16], 0.2 µM (≈ 0.0765 µg/mL); in [17], 0.03 µM (≈ 0.0115 µg/mL); in data set [18], 0.07 µM (≈ 0.0268 µg/mL); in [19], 0.2 µM (≈ 0.0765 µg/mL). In addition, the MTL in [1] was 3.4 µM. The MIC80 in data set [4] is 1.1 µM (≈ 0.421 µg/mL).

The record behind these values is ChEMBL document CHEMBL1123677, “Structure-activity studies of 5-[[4-(4,5-dihydro-2-oxazolyl) phenoxy]alkyl]-3-methylisoxazoles: inhibitors of picornavirus uncoating” (J Med Chem, 1987).
